Laboratory results reported in ChEMBL document CHEMBL4616711, “Discovery of 2,6-Dimethylpiperazines as Allosteric Inhibitors of CPS1” (ACS Med Chem Lett, 2020).
≈ marks a conversion by molar mass, not a printed value.

Columns and labels:
[1] = biological target: T1, Carbamoyl-phosphate synthase [ammonia], mitochondrial (Homo sapiens, UniProt P31327); experiment: Allosteric inhibition of His-tagged CPS1 (unknown origin) expressed in baculovirus infected Sf21 insect cells assessed as reduction in ADP level preincubated for 20 mins followed by ATP addition measured after 60 mins by ADP-Glo assay
T1 sequence (P31327 whole entry): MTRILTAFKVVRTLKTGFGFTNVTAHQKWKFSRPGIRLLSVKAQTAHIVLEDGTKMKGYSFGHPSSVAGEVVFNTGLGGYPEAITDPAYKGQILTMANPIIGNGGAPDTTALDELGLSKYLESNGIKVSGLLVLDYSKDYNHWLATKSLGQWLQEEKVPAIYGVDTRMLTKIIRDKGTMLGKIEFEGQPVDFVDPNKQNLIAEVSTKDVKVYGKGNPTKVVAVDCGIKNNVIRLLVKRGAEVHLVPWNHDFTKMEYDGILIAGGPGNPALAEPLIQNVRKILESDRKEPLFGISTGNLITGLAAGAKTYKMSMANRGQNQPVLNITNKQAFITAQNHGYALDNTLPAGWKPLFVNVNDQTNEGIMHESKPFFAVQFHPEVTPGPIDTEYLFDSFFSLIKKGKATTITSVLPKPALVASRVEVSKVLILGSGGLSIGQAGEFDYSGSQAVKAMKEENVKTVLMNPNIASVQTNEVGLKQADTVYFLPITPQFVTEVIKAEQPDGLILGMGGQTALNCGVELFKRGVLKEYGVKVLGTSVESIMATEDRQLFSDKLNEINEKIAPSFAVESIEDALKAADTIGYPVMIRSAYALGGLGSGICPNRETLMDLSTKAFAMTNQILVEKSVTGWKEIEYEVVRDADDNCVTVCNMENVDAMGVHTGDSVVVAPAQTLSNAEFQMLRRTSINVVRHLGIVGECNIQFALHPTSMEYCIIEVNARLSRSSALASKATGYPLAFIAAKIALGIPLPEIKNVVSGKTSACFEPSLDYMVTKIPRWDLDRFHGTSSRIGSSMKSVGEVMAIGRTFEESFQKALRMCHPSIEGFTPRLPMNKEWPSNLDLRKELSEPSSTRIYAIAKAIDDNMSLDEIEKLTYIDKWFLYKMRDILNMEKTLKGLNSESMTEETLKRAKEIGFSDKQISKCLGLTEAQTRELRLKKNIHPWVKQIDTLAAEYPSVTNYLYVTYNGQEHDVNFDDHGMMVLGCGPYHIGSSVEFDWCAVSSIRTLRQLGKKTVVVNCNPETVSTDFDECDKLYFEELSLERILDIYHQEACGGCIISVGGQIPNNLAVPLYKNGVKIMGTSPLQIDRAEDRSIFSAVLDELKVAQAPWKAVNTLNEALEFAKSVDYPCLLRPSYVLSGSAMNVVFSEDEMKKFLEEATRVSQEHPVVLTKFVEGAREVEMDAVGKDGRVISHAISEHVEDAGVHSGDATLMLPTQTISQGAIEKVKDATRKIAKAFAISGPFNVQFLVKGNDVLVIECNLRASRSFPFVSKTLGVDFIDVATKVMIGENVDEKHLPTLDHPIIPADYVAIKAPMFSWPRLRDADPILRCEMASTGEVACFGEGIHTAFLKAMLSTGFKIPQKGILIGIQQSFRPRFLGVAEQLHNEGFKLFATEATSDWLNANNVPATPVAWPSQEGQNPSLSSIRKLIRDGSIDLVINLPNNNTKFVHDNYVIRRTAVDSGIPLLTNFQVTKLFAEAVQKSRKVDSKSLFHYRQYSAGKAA
In short: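 CPS1 activity read as ADP formation in the presence of inhibitor. IC50 taken as the average of at least two experimental replicates (N = 2).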

[2] = biological target: T1, Carbamoyl-phosphate synthase [ammonia], mitochondrial; experiment: Inhibition of CPS1 in human pooled hepatocytes assessed as reduction in urea production measured after 16 hrs in presence of NH4Cl by tecan-plate reader analysis; format: cell-based
In short: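 Primary human hepatocytes given 10 mM NH4Cl together with compound over a concentration series. Urea secreted into the medium measured after 16 h. IC50 derived from the inhibition of urea production.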

[3] = Clearance in human pooled hepatocytes assessed per million cells at 1 uM measured up to 120 mins by LC-MS/MS analysis; format: ADME, cell-based, Hepatocyte; conditions: read-out: CLH
[4] = biological target: Multifunctional protein CAD (Homo sapiens, UniProt P27708); experiment: Inhibition of CAD (unknown origin) CSP2 activity expressed in Escherichia coli BL21 (DE3) preincubated for 20 mins followed by ATP addition measured after 60 mins by ADP-Glo assay
Multifunctional protein CAD, sequence (P27708 whole entry): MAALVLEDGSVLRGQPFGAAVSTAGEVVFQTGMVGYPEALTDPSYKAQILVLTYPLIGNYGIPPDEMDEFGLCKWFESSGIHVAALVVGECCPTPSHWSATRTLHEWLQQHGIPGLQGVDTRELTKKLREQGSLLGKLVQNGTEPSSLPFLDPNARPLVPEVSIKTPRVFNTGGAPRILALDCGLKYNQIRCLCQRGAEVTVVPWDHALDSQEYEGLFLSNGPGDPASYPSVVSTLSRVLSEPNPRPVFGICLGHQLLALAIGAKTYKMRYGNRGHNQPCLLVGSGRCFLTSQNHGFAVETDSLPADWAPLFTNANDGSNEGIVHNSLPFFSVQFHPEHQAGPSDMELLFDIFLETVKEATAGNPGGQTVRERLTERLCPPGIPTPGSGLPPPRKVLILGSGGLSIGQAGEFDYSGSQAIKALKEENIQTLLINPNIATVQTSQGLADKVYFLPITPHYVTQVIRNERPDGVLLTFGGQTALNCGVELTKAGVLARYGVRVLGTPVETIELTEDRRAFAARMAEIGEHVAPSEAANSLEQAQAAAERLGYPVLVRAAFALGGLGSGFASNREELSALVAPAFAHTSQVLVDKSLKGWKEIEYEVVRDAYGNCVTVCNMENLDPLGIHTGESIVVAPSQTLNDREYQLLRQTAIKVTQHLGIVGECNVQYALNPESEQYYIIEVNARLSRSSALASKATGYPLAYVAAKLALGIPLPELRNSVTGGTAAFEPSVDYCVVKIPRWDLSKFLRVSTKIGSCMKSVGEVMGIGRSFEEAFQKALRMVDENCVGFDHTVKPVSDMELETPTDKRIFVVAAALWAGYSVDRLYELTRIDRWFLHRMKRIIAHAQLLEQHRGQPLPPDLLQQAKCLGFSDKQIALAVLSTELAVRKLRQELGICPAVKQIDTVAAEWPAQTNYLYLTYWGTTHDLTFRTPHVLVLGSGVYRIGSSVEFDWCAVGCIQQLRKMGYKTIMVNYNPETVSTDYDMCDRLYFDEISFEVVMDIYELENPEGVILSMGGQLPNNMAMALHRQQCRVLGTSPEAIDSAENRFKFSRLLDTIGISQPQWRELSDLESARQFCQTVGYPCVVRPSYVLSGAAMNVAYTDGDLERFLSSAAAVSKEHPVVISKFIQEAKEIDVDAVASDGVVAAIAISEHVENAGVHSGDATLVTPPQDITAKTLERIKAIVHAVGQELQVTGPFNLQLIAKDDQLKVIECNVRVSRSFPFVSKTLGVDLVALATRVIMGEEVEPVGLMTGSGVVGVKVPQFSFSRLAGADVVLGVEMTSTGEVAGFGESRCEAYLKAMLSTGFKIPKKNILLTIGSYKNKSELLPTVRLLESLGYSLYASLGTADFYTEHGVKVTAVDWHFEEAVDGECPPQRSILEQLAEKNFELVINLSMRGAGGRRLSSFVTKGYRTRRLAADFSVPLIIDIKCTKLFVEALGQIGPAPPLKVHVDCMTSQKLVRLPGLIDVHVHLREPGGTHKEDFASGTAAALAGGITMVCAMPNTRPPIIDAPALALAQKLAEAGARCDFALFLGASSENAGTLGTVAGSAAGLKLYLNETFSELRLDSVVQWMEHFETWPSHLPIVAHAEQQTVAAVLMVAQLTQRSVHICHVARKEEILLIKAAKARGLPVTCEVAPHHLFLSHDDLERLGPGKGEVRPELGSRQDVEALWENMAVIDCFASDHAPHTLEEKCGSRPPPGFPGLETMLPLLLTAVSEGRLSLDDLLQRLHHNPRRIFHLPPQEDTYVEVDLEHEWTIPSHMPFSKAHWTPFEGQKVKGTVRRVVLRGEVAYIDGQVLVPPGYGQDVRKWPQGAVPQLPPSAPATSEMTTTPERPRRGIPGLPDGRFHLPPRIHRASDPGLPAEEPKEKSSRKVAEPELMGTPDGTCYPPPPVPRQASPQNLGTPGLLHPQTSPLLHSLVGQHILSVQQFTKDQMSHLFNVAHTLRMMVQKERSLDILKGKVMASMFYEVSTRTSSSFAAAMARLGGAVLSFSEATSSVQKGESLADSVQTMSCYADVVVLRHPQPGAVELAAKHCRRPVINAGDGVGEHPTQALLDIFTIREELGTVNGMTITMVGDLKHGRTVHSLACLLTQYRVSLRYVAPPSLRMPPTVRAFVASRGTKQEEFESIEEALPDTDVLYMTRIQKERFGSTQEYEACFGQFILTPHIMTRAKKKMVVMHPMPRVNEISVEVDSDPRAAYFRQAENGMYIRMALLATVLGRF

[5] = Apparent permeability across apical to basolateral membrane in human Caco2 cells at 5 uM incubated for 2 hrs by LC-MS/MS analysis; format: ADME, cell-based; conditions: Caco-2
[6] = Kinetic solubility in Dulbecco's phosphate buffer saline at pH 7.4 by UPLC analysis; format: physicochemical; conditions: Dulbecco's phosphate buffered saline, read-out: Kinetic_solubility

Compound `COc1ccc(C(=O)C2CCN(C(=O)c3ccc(OC)cc3F)CC2)c(F)c1` has an IC50 [1] of 21500 nM.
With `COc1ccc(C(=O)N2[C@H](C)CN(C(=O)c3cc(NC(C)=O)ccc3F)C[C@H]2C)c(F)c1` the IC50 [1] was > 66000 nM.
For `COc1ccc(C(=O)N2[C@H](C)CN(C(=O)c3cccc(OC)c3F)C[C@H]2C)c(F)c1`, the IC50 [1] was > 66000 nM.
`COc1ccc(C(=O)N2[C@H](C)CN(C(=O)c3ccc4cc(C)[nH]c4c3)C[C@H]2C)c(F)c1` gave an IC50 ([2]; read-out: IC50) of 1000 nM.
`COc1ccc(C(=O)N2C[C@@H](C)N(C(=O)c3ccc(OC(C)C)cc3F)[C@H](C)C2)c(F)c1` showed an IC50 [1] of 1400 nM.
With `COc1ccc(C(=O)N2CC3CC2CN3C(=O)c2ccc(OC)cc2F)c(F)c1` the IC50 [1] was > 66000 nM.
In the case of `COc1ccc(C(=O)N2[C@H](C)CN(C(=O)c3ccc4[nH]ccc4c3)C[C@H]2C)c(F)c1`, the IC50 [2] is reported as “Not Active” and the IC50 [1] is reported as > 66000 nM.
In the case of `COc1ccc(C(=O)N2[C@H](C)CN(C(=O)c3cc(OC)ccc3F)C[C@H]2C)c(F)c1`, the IC50 [1] is reported as > 66000 nM.
For `COc1ccc(C(=O)N2CC(C)N(C(=O)c3ccc(OC)cc3F)CC2C)c(F)c1` (stereo not drawn), the IC50 [1] was 11400 nM.
`CCOc1ccc(C(=O)N2[C@H](C)CN(C(=O)c3ccc(OC)cc3F)C[C@H]2C)c(F)c1` gave an IC50 [1] of 380 nM.
In the case of `COc1ccc(C(=O)N2CCCN(C(=O)c3ccc(OC)cc3F)CC2)c(F)c1`, the IC50 [1] is reported as 18900 nM.
In the case of `COc1ccc(C(=O)N2[C@H](C)CN(C(=O)c3ccc4ccn(C)c4c3)C[C@H]2C)c(F)c1`, the IC50 [2] is reported as “Not Active”.
In the case of `COc1ccc(C(=O)N2C[C@@H](C)N(C(=O)c3ccc(F)cc3F)[C@H](C)C2)c(F)c1`, the IC50 [1] is reported as 1300 nM.
With `Cc1csc(NC(=O)C2CCN(C(=O)N(C)Cc3ccccc3)CC2)n1` the hepatocyte CLint at 1 µM [3] was 35 µL/min/1e6 cells and the IC50 [1] was 1500 nM.
For `COc1ccc(C(=O)N2[C@H](C)CN(C(=O)c3ccc4cc[nH]c4c3)C[C@H]2C)c(F)c1`, the hepatocyte CLint at 1 µM [3] was 8.7 µL/min/1e6 cells, the IC50 [4] was ≥ 100000 nM and the Papp A→B at 2 h, 5 µM [5] was 12.3 ×10⁻⁶ cm/s. It also gave an IC50 ([2]; read-out: IC50) of 240 nM, an IC50 [1] of 66 nM and a solubility kinetic [6] of 148 µM (≈ 60.6 µg/mL).
With `CCOc1ccc(C(=O)N2C[C@@H](C)N(C(=O)c3ccc(OC)cc3F)[C@H](C)C2)c(F)c1` the IC50 [1] was 130 nM.
